Test results from ChEMBL document CHEMBL1129639, “Synthesis and cardiotonic activity of novel pyrimidine derivatives: crystallographic and quantum chemical studies” (J Med Chem, 1996).
Blank lines part the entries; values can stand above or below the compound they belong to.

How the values were obtained:
Cavia porcellus [1] = species: Cavia porcellus; test: Compound was evaluated for its effect on the frequency rate of spontaneously beating atria from Reserpine-treated guinea pigs as percentage variation from the control at concentration of 3 x 10E-4 M; assay type: functional
Procedure, shortened: (§1)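 Atria from reserpine-treated guinea pigs (reserpine 2 mg/kg ip, 48 and 24 h before death; only tyramine-unresponsive preparations used). Bath solution at 29 °C, gassed 95% O2/5% CO2, pH 7.5, resting tension […]. After 90 min equilibration, compound added cumulatively, 5 min per concentration. Isometric developed-tension amplitude or beating rate given as % variation from untreated control. Mean ± SEM, 6-10 assays.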

Cavia porcellus [2] = species: Cavia porcellus; test: Effect on the contractile force of spontaneously beating atria from Reserpine-treated guinea pigs as percentage variation from the control at concentration of 10E-6 M; assay type: functional; procedure, shortened: as §1
Cavia porcellus [3] = species: Cavia porcellus; test: Effect on the contractile force of spontaneously beating atria from Reserpine-treated guinea pigs as percentage variation from the control at concentration of 10E-3 M; assay type: functional; procedure, shortened: as §1
Cavia porcellus [4] = species: Cavia porcellus; test: Effect on the contractile force of spontaneously beating atria from Reserpine-treated guinea pigs as percentage variation from the control at concentration of 3 x 10E-4 M; assay type: functional; procedure, shortened: as §1
Cavia porcellus [5] = species: Cavia porcellus; test: Effect on the contractile force of spontaneously beating atria from Reserpine treated guinea pigs as percentage variation from the control at concentration of 10E-4 M; assay type: functional; procedure, shortened: as §1
Cavia porcellus [6] = species: Cavia porcellus; test: Effect on the contractile force of spontaneously beating atria from Reserpine-treated guinea pigs as percentage variation from the control at concentration of 3 x 10E-5 M; assay type: functional; procedure, shortened: as §1
Cavia porcellus [7] = species: Cavia porcellus; test: Effect on the frequency rate of spontaneously beating atria from Reserpine-treated guinea pigs as percentage variation from the control at concentration of 10E-4 M; assay type: functional; procedure, shortened: as §1
Cavia porcellus [8] = species: Cavia porcellus; test: Effect on the frequency rate of spontaneously beating atria from Reserpine-treated guinea pigs as percentage variation from the control at concentration of 10E-3 M; assay type: functional; procedure, shortened: as §1
Cavia porcellus [9] = species: Cavia porcellus; test: Effect on the frequency rate of spontaneously beating atria from Reserpine-treated guinea pigs as percentage variation from the control at concentration of 10E-6 M; assay type: functional; procedure, shortened: as §1
Cavia porcellus [10] = species: Cavia porcellus; test: Effect on the contractile force of spontaneously beating atria from Reserpine-treated guinea pigs as percentage variation from the control at concentration of 3 x 10E-6 M; assay type: functional; procedure, shortened: as §1
Cavia porcellus [11] = species: Cavia porcellus; test: Effect on the frequency rate of spontaneously beating atria from Reserpine-treated guinea pigs as percentage variation from the control at concentration of 10E-5 M; assay type: functional; procedure, shortened: as §1
Cavia porcellus [12] = species: Cavia porcellus; test: Effect on the contractile force of spontaneously beating atria from Reserpine-treated guinea pigs as percentage variation from the control at concentration of 10E-5 M; assay type: functional; procedure, shortened: as §1
Cavia porcellus [13] = species: Cavia porcellus; test: (§2) Compound was evaluated for its effect on the frequency rate of spontaneously beating atria from Reserpine-treated guinea pigs as percentage variation from the control at concentration of 3 x 10E-5 M; assay type: functional, guinea pig; procedure, shortened: as §1
Cavia porcellus [14] = species: Cavia porcellus; test: Compound was evaluated for its effect on the frequency rate of spontaneously beating atria from Reserpine-treated guinea pigs as percentage variation from the control at concentration of 3 x 10E-6 M; assay type: functional; procedure, shortened: as §1
Cavia porcellus [15] = species: Cavia porcellus; test: Ionotropic Response to 8-Phenyltheophylline (10E-4) in Electrically driven Left atrium from Resperpine-Treated Guinea pigs at the concentration of 3 x 10E-4 M; assay type: functional, Cardiac atrium
Procedure, shortened: (§3)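 Electrically driven left atrium from reserpine-treated guinea pigs, 29 °C, pH 7.5. Cumulative 8-phenyltheophylline concentration-effect curves were run without or with 3 × 10^-5 to 3 × 10^-4 M test compound (DMSO). Developed tension given as % variation from control. Mean ± SEM of four assays from four experiments; Student's t-test against the 8-phenyltheophylline-only atrium.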

Cavia porcellus [16] = species: Cavia porcellus; test: Ionotropic Response to 8-Phenyltheophylline (3 x 10E-5 M) in Electrically driven Left atrium from Resperpine-Treated Guinea pigs at the concentration of 3 x 10E-5 M; assay type: functional, Cardiac atrium
Procedure, shortened: (§4)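 Guinea pigs pretreated with reserpine (2 mg/kg ip) 48 and 24 h before sacrifice; atria unresponsive to tyramine (2 µg/mL) used. Left atrium electrically driven, in oxygenated salt solution (95% O2/5% CO2, pH 7.5, 29 °C), resting tension […], isometric developed tension. 90 min equilibration; test agent present while cumulative 8-phenyltheophylline curves run, 5 min per concentration; % variation from control; mean ± SEM, four assays.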

Cavia porcellus [17] = species: Cavia porcellus; test: Ionotropic Response to 8-Phenyltheophylline (10e-5 M) in Electrically driven Left atrium from Resperpine-Treated Guinea pigs at the concentration of 10E-4 M; assay type: functional, Cardiac atrium; procedure, shortened: as §3
Cavia porcellus [18] = species: Cavia porcellus; test: Ionotropic Response to 8-Phenyltheophylline in Electrically driven Left atrium from Resperpine-Treated Guinea pigs at the concentration of 10E-4 M; assay type: functional, Cardiac atrium; procedure, shortened: as §4
Cavia porcellus [19] = species: Cavia porcellus; test: as §2; assay type: functional; procedure, shortened: as §1
Cavia porcellus [20] = species: Cavia porcellus; test: Ionotropic Response to 8-Phenyltheophylline (3 x 10E-6 M) in Electrically driven Left atrium from Resperpine-Treated Guinea pigs at the concentration of 10E-4 M; assay type: functional, Cardiac atrium; procedure, shortened: as §4
Cavia porcellus [21] = species: Cavia porcellus; test: Ionotropic Response to 8-Phenyltheophylline (10E-5) in Electrically driven Left atrium from Resperpine-Treated Guinea pigs at the concentration of 3 x 10E-4 M; assay type: functional, Cardiac atrium; procedure, shortened: as §3
Cavia porcellus [22] = species: Cavia porcellus; test: Ionotropic Response to 8-Phenyltheophylline (10e-4 M) in Electrically driven Left atrium from Resperpine-Treated Guinea pigs at the concentration of 3 x 10E-5 M; assay type: functional, Cardiac atrium; procedure, shortened: as §3
Cavia porcellus [23] = species: Cavia porcellus; test: Ionotropic Response to 8-Phenyltheophylline (3 x 10E-6 M) in Electrically driven Left atrium from Resperpine-Treated Guinea pigs at the concentration of 3 x 10E-4 M; assay type: functional, Cardiac atrium; procedure, shortened: as §4
Cavia porcellus [24] = species: Cavia porcellus; test: Inotropic effect in electrically driven left atrium from reserpine-treated guinea pigs at concentration of 10E-3 M; assay type: functional, Cardiac atrium
Procedure, shortened: (§5)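 Electrically driven left atrium from reserpine-treated guinea pigs (tyramine-unresponsive), 29 °C, pH 7.5, resting tension […], 90 min equilibration. Compound dissolved in DMSO and added cumulatively, 5 min per step. Where used, adenosine deaminase was preincubated 20 min, and basal force was taken after ADA addition. Developed tension given as % change over control. Mean ± SEM of six assays.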

Cavia porcellus [25] = species: Cavia porcellus; test: Inotropic effect in electrically driven left atrium from reserpine-treated guinea pigs at concentration of 3 x 10E-6 M; assay type: functional, Cardiac atrium; procedure, shortened: as §5
Adenosine receptor A1 = biological target: T1, Adenosine receptor A1 (Cavia porcellus, UniProt P47745); test: Inhibition of [3H]-CHA binding to Adenosine A1 receptor in guinea pig heart
T1 sequence (P47745 whole entry): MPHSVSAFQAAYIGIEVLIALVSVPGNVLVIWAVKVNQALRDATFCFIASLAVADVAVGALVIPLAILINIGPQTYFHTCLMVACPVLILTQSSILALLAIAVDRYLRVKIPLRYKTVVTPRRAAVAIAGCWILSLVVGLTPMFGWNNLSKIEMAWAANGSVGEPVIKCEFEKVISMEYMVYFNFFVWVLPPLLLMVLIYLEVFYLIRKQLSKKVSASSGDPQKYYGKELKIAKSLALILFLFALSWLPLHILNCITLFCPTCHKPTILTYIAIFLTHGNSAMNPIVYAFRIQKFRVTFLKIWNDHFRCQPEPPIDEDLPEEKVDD
Procedure, shortened: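 Guinea pig heart membranes prepared in 50 mM Tris-HCl pH 7.4 and pretreated with adenosine deaminase 2 IU/mL for 30 min at 37 °C. Incubated with 1 nM [3H]CHA, membranes from 15 mg tissue, 120 min at 23 °C. Bound ligand separated by GF/B filtration; nonspecific binding defined with (R)-PIA. Six concentrations tested in triplicate; IC50 by probit analysis.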

Cavia porcellus [26] = species: Cavia porcellus; test: Inotropic effect in electrically driven left atrium from reserpine-treated guinea pigs at concentration of 3 x 10E-4 M; assay type: functional, Cardiac atrium; procedure, shortened: as §5
Cavia porcellus [27] = species: Cavia porcellus; test: Inotropic effect in electrically driven left atrium from reserpine-treated guinea pigs at concentration of 10E-6 M; assay type: functional, Cardiac atrium; procedure, shortened: as §5
Cavia porcellus [28] = species: Cavia porcellus; test: Inotropic effect in electrically driven left atrium from reserpine-treated guinea pigs at concentration of 10E-4 M; assay type: functional, Cardiac atrium; procedure, shortened: as §5
Cavia porcellus [29] = species: Cavia porcellus; test: Ionotropic Response to 8-Phenyltheophylline (3 x 10E-5 M) in Electrically driven Left atrium from Resperpine-Treated Guinea pigs at the concentration of 10E-4 M; assay type: functional, Cardiac atrium; procedure, shortened: as §4
Cavia porcellus [30] = species: Cavia porcellus; test: Ionotropic Response to 8-Phenyltheophylline in Electrically driven Left atrium from Resperpine-Treated Guinea pigs at the concentration of 3 x 10E-5 M; assay type: functional, Cardiac atrium; procedure, shortened: as §4
Cavia porcellus [31] = species: Cavia porcellus; test: Ionotropic Response to 8-Phenyltheophylline (10e-4 M) in Electrically driven Left atrium from Resperpine-Treated Guinea pigs at the concentration of 10E-4 M; assay type: functional, Cardiac atrium; procedure, shortened: as §3
Cavia porcellus [32] = species: Cavia porcellus; test: Ionotropic Response to 8-Phenyltheophylline (3 x 10E-6 M) in Electrically driven Left atrium from Resperpine-Treated Guinea pigs at the concentration of 3 x 10E-5 M; assay type: functional, Cardiac atrium; procedure, shortened: as §4
Cavia porcellus [33] = species: Cavia porcellus; test: Inotropic effect in electrically driven left atrium from reserpine-treated guinea pigs at concentration of 3 x 10E-5 M; assay type: functional, Cardiac atrium; procedure, shortened: as §5
Cavia porcellus [34] = species: Cavia porcellus; test: Ionotropic Response to 8-Phenyltheophylline (10e-5 M)in Electrically driven Left atrium from Resperpine-Treated Guinea pigs at the concentration of 3 x 10E-5 M; assay type: functional, Cardiac atrium; procedure, shortened: as §3
Cavia porcellus [35] = species: Cavia porcellus; test: Ionotropic Response to 8-Phenyltheophylline (3 x 10E-5 M) in Electrically driven Left atrium from Resperpine-Treated Guinea pigs at the concentration of 3 x 10E-4 M; assay type: functional, Cardiac atrium; procedure, shortened: as §4
Cavia porcellus [36] = species: Cavia porcellus; test: Inotropic effect in electrically driven left atrium from reserpine-treated guinea pigs at concentration of 10E-5 M; assay type: functional, Cardiac atrium; procedure, shortened: as §5
Cavia porcellus [37] = species: Cavia porcellus; test: Ionotropic Response to 8-Phenyltheophylline in Electrically driven Left atrium from Resperpine-Treated Guinea pigs at the concentration of 3 x 10E-4 M; assay type: functional, Cardiac atrium; procedure, shortened: as §4

Compound: CCOC(=O)c1cnc(N(C)C)nc1
Variation (Cavia porcellus [1]): 14.81%
Variation (Cavia porcellus [2]): 1.19%
Variation (Cavia porcellus [3]): -59.61%
Variation (Cavia porcellus [4]): 11.71%
Variation (Cavia porcellus [5]): 9.03%
Variation (Cavia porcellus [6]): 11.04%
Variation (Cavia porcellus [7]): 11.11%
Variation (Cavia porcellus [8]): 18.51%
Variation (Cavia porcellus [9]): 0%
Variation (Cavia porcellus [10]): 4.76%
Variation (Cavia porcellus [11]): 3.71%
Variation (Cavia porcellus [12]): 5.55%
Variation (Cavia porcellus [13]): 7.43%
Variation (Cavia porcellus [14]): 0%

IC50 (Adenosine receptor A1): 21.3 µM
Compound: COC(=O)c1cnc(N(C)C)nc1Cc1ccccc1
Variation (Cavia porcellus [1]): -55.15%
Variation (Cavia porcellus [15]): -6.66%
Variation (Cavia porcellus [2]): 0%
Variation (Cavia porcellus [3]): -100%
Variation (Cavia porcellus [16]): 14.9%
Variation (Cavia porcellus [17]): -3.33%
Variation (Cavia porcellus [4]): -55.28%
Variation (Cavia porcellus [18]): -9.37%
Variation (Cavia porcellus [5]): -13.54%
Variation (Cavia porcellus [19]): -8.03%
Variation (Cavia porcellus [6]): -6.54%
Variation (Cavia porcellus [20]): -4.34%
Variation (Cavia porcellus [21]): -22.2%
Variation (Cavia porcellus [7]): -16.06%
Variation (Cavia porcellus [22]): 20.2%
Variation (Cavia porcellus [23]): -28.9%
Variation (Cavia porcellus [8]): -100%
Variation (Cavia porcellus [24]): -100%
Variation (Cavia porcellus [25]): 4.85%
Variation (Cavia porcellus [26]): -48.3%
Variation (Cavia porcellus [27]): 0%
Variation (Cavia porcellus [9]): 0%
Variation (Cavia porcellus [28]): -14.2%
Variation (Cavia porcellus [29]): 2.72%
Variation (Cavia porcellus [30]): -6.66%
Variation (Cavia porcellus [10]): 5.83%
Variation (Cavia porcellus [11]): 0%
Variation (Cavia porcellus [31]): 19%
Variation (Cavia porcellus [32]): 8.79%
Variation (Cavia porcellus [33]): -5.21%
Variation (Cavia porcellus [34]): 11%
Variation (Cavia porcellus [35]): -11%
Variation (Cavia porcellus [12]): 8.97%
Variation (Cavia porcellus [36]): 7.45%
Variation (Cavia porcellus [14]): 0%
Variation (Cavia porcellus [37]): -33.52%
